This note sets out measurements from ChEMBL document CHEMBL3407360, “Proteasome inhibitors with pyrazole scaffolds from structure-based virtual screening” (J Med Chem, 2015).

For series [1], the species on record is Homo sapiens. Kind of series: Inhibition of human 20S proteasome chymotrypsin-like activity preincubated at 10 uM for 30 mins before substrate addition measured over 90 mins by fluorescence assay.
Series [2] is filed under the species Homo sapiens. Kind of series: Induction of human 20S proteasome chymotrypsin-like activity preincubated at 10 uM for 30 mins before substrate addition measured over 90 mins by fluorescence assay.
Series [3] relates to BXPC-3. Kind of series: Cytotoxicity against human BxPC3 cells after 72 hrs. The class given is functional, cell-based. The method in brief: (§1)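 Adherent lines, growing in log phase in DMEM or RPMI 1640 with 10% FBS, were plated at 7,000–10,000 cells/well. Compound was added 24 h later at the final concentration. Viability was measured after 72 h by CellTiter Glo luminescence or CellTiter 96 Aqueous One absorbance.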

The test system of series [4] is RPMI-8226. Kind of series: Inhibition of 20S proteasome trypsin-like in human RPMI8226 cell extracts using Boc-LRR-AMC as substrate preincubated at 1 to 10 uM for 30 mins before substrate addition by fluorescence assay. The class given is cell-free. The method in brief: (§2)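 Cytosolic extracts of RPMI 8226 cells served as the proteasome source in place of purified enzyme. Extracts were preincubated with compound, and hydrolysis of Suc-LLVY-AMC (CT-L), Z-LLE-AMC (C-L) or Boc-LRR-AMC (T-L) was read by AMC fluorescence at ex 360/em 460 nm.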

The test system of series [5] is RPMI-8226. Kind of series: Inhibition of 20S proteasome caspase-like in human RPMI8226 cell extracts using Z-LLE-AMC as substrate preincubated at 1 to 10 uM for 30 mins before substrate addition by fluorescence assay. The class given is cell-free. The method in brief:
as §2

Series [6] has as its system Liver microsome. Kind of series: Metabolic stability in human liver microsomes. Format: ADME. The method in brief:
(§3)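 Compound at 1 µM was incubated with 0.5 mg/ml microsomal protein, either pooled Balb/c mouse or pooled human. The buffer was 100 mM Tris-HCl pH 7.4 with an NADPH-generating system (isocitrate, isocitrate dehydrogenase, MgCl2, NADP+). After 5 min preincubation at 37°C, reactions ran 0, 5, 10 or 20 min and were quenched with cold acetonitrile containing phenytoin internal standard. Parent remaining was measured by LC-MS/MS.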

Series [7] deals with BXPC-3. Kind of series: Cytotoxicity against carfilzomib-resistant human BxPC3 cells after 72 hrs. The class given is functional, cell-based. The method in brief: (§4)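 Resistant BxPC-3 sublines were derived by about 6 months of stepwise increasing drug exposure. […] Compound was added 24 h after plating. Viability was read after 72 h by CellTiter Glo luminescence or CellTiter 96 Aqueous One.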

Series [8] concerns Liver. Kind of series: Metabolic stability in Balb/c mouse liver microsomes. Format: ADME. The method in brief: as §3
The subject of series [9] is RPMI-8226. Kind of series: Reversible inhibition of 20S proteasome in human RPMI8226 cell extracts assessed as dissociation half life compound preincubated for 30 mins followed by 25-fold dilution by jump dilution assay. The class given is cell-based. The method in brief:
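RPMI 8226 lysate (30 µg protein) was incubated with 10 µM compound for 30 min at room temperature in 20S assay buffer. Baseline Suc-LLVY-AMC hydrolysis was recorded in a cuvette, then the mixture was rapidly diluted 25-fold in assay buffer and recovery of activity was monitored.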

Series [10] deals with RPMI8266. Kind of series: Cytotoxicity against human […] cells after 72 hrs. Format: functional, cell-based. Summed up: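 Suspension RPMI 8226 cells were collected by centrifugation and plated at 10,000 cells/well in medium with 10% FBS. Compound was added 24 h later. Viability was read after 72 h by CellTiter Glo or CellTiter 96 Aqueous One.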
Series [11] deals with RPMI-8226. Kind of series: Inhibition of 20S proteasome chymotrypsin-like in human RPMI8226 cell extracts using Suc-LLVY-AMC as substrate preincubated at 1 to 10 uM for 30 mins before substrate addition by fluorescence assay. Format: cell-free. The method in brief:
as §2

For series [12], the system named is LNCaP. Kind of series: Antitumor activity against human LNCAP cells xenografted in nude mouse assessed as tumor growth inhibition at 5 mg/kg, ip twice a week for 4 weeks. On the set-up: dose 5 mg/kg. Format: functional, organism-based. Summed up:
(§5)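 Male athymic BALB/c nude mice, six weeks old, implanted subcutaneously with LNCaP cells (2 x 10^6 cells/50 µL). At ~100 mm3 tumors, n=5/group received 5 mg/kg ip twice weekly for four weeks in 8% DMSO in HP-β-cyclodextrin and citrate. Tumor volume ((width)2 x length/2) and body weight were measured every 4 days. Tumors were excised and weighed at Day 30.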
On the technique in general: A xenograft is tissue or cells of one species grown in another, often human tumour cells in immunodeficient mice.

For series [13], the system named is Mus musculus. Kind of series: Toxicity in human LNCAP cells xenografted nude mouse assessed as body weight loss at 5 mg/kg, ip twice a week for 4 weeks. The class given is organism-based. The arrangement: dose 5 mg/kg, route intraperitoneal. To be noted: in vivo, 672 h. The method in brief:
as §5

For series [14], the system named is BXPC-3. Kind of series: Cytotoxicity against bortezomib-resistant human BxPC3 cells after 72 hrs. Format: functional, cell-based. The method in brief: as §4
For series [15], the system named is LNCaP. Kind of series: Cytotoxicity against human LNCAP cells after 72 hrs. The class given is functional, cell-based. Summed up: as §1

Each structure is given as a SMILES string. Active and inactive are the calls of the source. The calls are words filed in the database; no cut-off is given here.

On to `Cc1ccc(OS(=O)(=O)c2cccc(C(F)(F)F)c2)c(-c2cc(-c3ccccc3)n(CC(=O)NCc3cnccn3)n2)c1`, for which, in series [1], the inhibition entry was “Active”.
In turn, `Cc1ccc(OS(=O)(=O)c2ccc(F)c([N+](=O)[O-])c2)c(-c2cc(-c3ccccc3)n(CCN[C@@H]3CCNC3)n2)c1` gave an Activity in series [2] of 200%. In series [1], the inhibition result was “Active”.
`Cc1ccc(OS(=O)(=O)c2cccc(C(F)(F)F)c2)c(-c2cc(C3CCCN(C(=O)N[C@@H]4CCNC4)C3)n(CCN[C@@H]3CCNC3)n2)c1` (some centres not stated): the outcome in series [3] was inactive.
As for `Cc1ccc(OS(=O)(=O)c2cccc(C(F)(F)F)c2)c(-c2cc(-c3ccccc3)n(CC(=O)N(C)CC[C@@H](Oc3ccccc3)c3ccccc3)n2)c1`, the inhibition entry in [1] is “Active”.
As to `Cc1ccc(OS(=O)(=O)c2ccc(C(F)(F)F)nc2)c(-c2cc(-c3ccccc3)n(CCN[C@@H]3CCNC3)n2)c1`, in series [1], the inhibition result was “Active”.
For `Cc1ccc(OC(=O)c2cccc(C(F)(F)F)c2)c(-c2cc(-c3ccccc3)n(CCN[C@@H]3CCNC3)n2)c1`, the inhibition entry in series [1] is “Active”.
For the compound `Cc1ccc(OS(=O)(=O)c2cccc(C(F)(F)F)c2)c(-c2cc(C3CCCCC3)n(CCN[C@@H]3CCNC3)n2)c1`, the result in series [3] was inactive.
Consider `CC(=O)N1CC[C@@H](NC(=O)Cn2nc(-c3cc(C)ccc3OS(=O)(=O)c3cccc(C(F)(F)F)c3)cc2-c2ccccc2)C1`, for which the inhibition result in series [1] was “Active”.
Turning to `Cc1ccc(OS(=O)(=O)c2cccc(C(F)(F)F)c2)c(-c2cc(-c3ccccc3)n(CC(=O)NCC(C)(C)C)n2)c1`, the inhibition result in series [1] was “Active”.
On the same count and under the same terms, the entry for `Cc1ccc(OS(=O)(=O)c2ccc3c(c2)OCCO3)c(-c2cc(-c3ccccc3)n(CCN[C@@H]3CCNC3)n2)c1` is “Active”; for `Cc1ccc(OS(=O)(=O)c2cccc(C(F)(F)F)c2)c(-c2cc(-c3ccccc3)n(CC(=O)O)n2)c1` it is “Active”; for `Cc1ccc(OS(=O)(=O)c2cccc(C(F)(F)F)c2)c(-c2cc(-c3ccccc3)n(CC(=O)NC(C)(C)CO)n2)c1` it is “Active”.
Take `Cc1ccc(OS(=O)(=O)c2cccc(C(F)(F)F)c2)c(-c2cc(-c3ccccc3)n(CC(=O)N(C)C)n2)c1`: the inhibition result in [1] is “Active”.
For `Cc1ccc(OS(=O)(=O)c2cccc(C(F)(F)F)c2)c(-c2cc(-c3ccccc3)n(CC(=O)N[C@@H]3CCNC3)n2)c1`, the result in series [3], in series [7], in series [10], in series [14] and in series [15] was Active. In [4], the inhibition result was “inactive”. Moreover, the inhibition result in [5], in series [11] and in series [1] was “Active” throughout. Besides, the Stability result in series [6] and in series [8] was “Stable” in each case. Moreover, the T1/2 in series [9] was determined as 3.2 min. In [12], the TGI result was “Active”. For the same compound, the Activity result in series [13] was “Non-toxic”.
`CC(C)C[C@H](NC(=O)[C@H](CCc1ccccc1)NC(=O)CN1CCOCC1)C(=O)N[C@@H](Cc1ccccc1)C(=O)N[C@@H](CC(C)C)C(=O)[C@@]1(C)CO1` [CARFILZOMIB]: in series [13], the Activity entry is on record as “Toxic”.
Consider `Cc1ccc(OS(=O)(=O)c2cccc(C(F)(F)F)c2)c(-c2cc(-c3ccccc3)n(CC(=O)NCCN3CCOCC3)n2)c1`, for which the inhibition result in series [1] was “Active”.
Still for that read-out and setting: the entry for `Cc1ccc(OS(=O)(=O)c2cccc(C(F)(F)F)c2)c(-c2cc(-c3ccccc3)n(CC(=O)NCc3ccccc3)n2)c1` is “Active”.
Still for that read-out and setting: the entry for `Cc1ccc(OS(=O)(=O)c2ccc(Br)cc2OC(F)(F)F)c(-c2cc(-c3ccccc3)n(CCN[C@@H]3CCNC3)n2)c1` is “Active”.
For the compound `Cc1ccc(OS(=O)(=O)c2cccc(C(F)(F)F)c2)c(-c2cc(-c3ccccc3)n(CC(=O)N[C@@H]3CCN(C)C3)n2)c1`, the inhibition result in series [1] is “Active”.
Same read-out and setting: the value for `Cc1ccc(OS(=O)(=O)c2cccc(Cl)c2)c(-c2cc(-c3ccccc3)n(CCN[C@@H]3CCNC3)n2)c1` was “Active”.
The same measure, in the same setting: the value for `Cc1ccc(OCc2cccc(C(F)(F)F)c2)c(-c2cc(-c3ccccc3)n(CCN[C@@H]3CCNC3)n2)c1` was “Active”; that for `Cc1ccc(OS(=O)(=O)c2cccc(C(F)(F)F)c2)c(-c2cc(-c3ccccc3)n(CC(=O)OCc3cc(C)on3)n2)c1` was “Active”; that for `CC(C)=CCOC(=O)Cn1nc(-c2cc(C)ccc2OS(=O)(=O)c2cccc(C(F)(F)F)c2)cc1-c1ccccc1` was “Active”.
For the compound `CCOCCS(=O)(=O)Oc1ccc(C)cc1-c1cc(-c2ccccc2)n(CCN[C@@H]2CCNC2)n1`, the inhibition result in series [1] is “Active”.
With `Cc1ccc(OS(=O)(=O)c2cccc(C(F)(F)F)c2)c(-c2cc(-c3ccccc3)n(CC(=O)O[C@@H]3CCNC3)n2)c1`, the inhibition result in series [1] is “Active”.
In the case of `Cc1ccc(OS(=O)(=O)c2cccc(C(F)(F)F)c2)c(-c2cc(-c3ccccc3)n(CC(=O)OCc3ccc(C)o3)n2)c1`, in [1], the inhibition entry is “Active”.
In the case of `Cc1ccc(OS(=O)(=O)c2cccc(C(F)(F)F)c2)c(-c2cc(-c3ccccc3)n(CC(=O)OCc3ccccc3)n2)c1`, the inhibition entry in series [1] was “Active”.
With `Cc1ccc(OS(=O)(=O)c2cccc(C(F)(F)F)c2)c(-c2cc(C3CCCNC3)n(CCN[C@@H]3CCNC3)n2)c1` (some centres not stated), the result in [3] was inactive.
As for `Cc1ccc(OS(=O)(=O)c2cccc(C(F)(F)F)c2)c(-c2cc(-c3ccccc3)n(CC(=O)N[C@@H]3CCN(C(=O)CN4CCOCC4)C3)n2)c1`, the inhibition result in series [1] was “Active”.
As to `Cc1ccc(OS(=O)(=O)c2cccc(C(F)(F)F)c2)c(-c2cc(-c3ccccc3)n(CC(=O)NCCCN3CCCC3=O)n2)c1`, the inhibition result in series [1] was “Active”.
For the compound `Cc1ccc(OS(=O)(=O)c2cccc(C(F)(F)F)c2)c(-c2cc(-c3ccccc3)n(CC(=O)N[C@@H]3CCN(C(=O)CCc4ccccc4)C3)n2)c1`, the inhibition entry in [1] was “Active”.
With `Cc1ccc(OS(=O)(=O)c2cc(F)c(Br)c(F)c2)c(-c2cc(-c3ccccc3)n(CCN[C@@H]3CCNC3)n2)c1`, in [1], the inhibition entry was “Active”.
As for `Cc1ccc(OS(=O)(=O)c2cccc(C(F)(F)F)c2)c(-c2cc(-c3ccccc3)n(CC(=O)OCc3cccc(O)c3C)n2)c1`, in series [1], the inhibition entry is “Active”.
Regarding `Cc1ccc(OS(=O)(=O)c2cccc(C(F)(F)F)c2)c(-c2cc(-c3ccccc3)n(CC(=O)OCc3scnc3C)n2)c1`, the inhibition result in [1] was “Active”.
Turning to `CC1=C(COC(=O)Cn2nc(-c3cc(C)ccc3OS(=O)(=O)c3cccc(C(F)(F)F)c3)cc2-c2ccccc2)Cc2ccccc21`, the Activity in series [2] was found to be 200%. Also, the inhibition result in series [1] is “Active”.
For the compound `Cc1ccc(OS(=O)(=O)c2cccc(C(F)(F)F)c2)c(-c2cc(-c3ccccc3)n(CC(=O)N[C@H]3CCNC3)n2)c1`, the inhibition entry in [1] was “Active”.
In the case of `Cc1ccc(OS(=O)(=O)c2cccc(C(F)(F)F)c2)c(-c2cc(-c3ccccc3)n(CC(=O)NC[C@@H]3CCCO3)n2)c1`, the inhibition entry in [1] was “Active”.
